The nature of series [1]: folding enthalpy; higher = less favourable; fluorescence melt of hairpins on a sequencing array, two-state fit. As to conditions: sodium 0.088 M. The method in brief:
(§1)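 Folding enthalpy and melting temperature come from bootstrapped two-state fits to Cy3 fluorescence of library hairpins carrying annealed Cy3 and quencher oligos on a sequenced MiSeq flow cell. Imaging was done in 50 mM Na-HEPES pH 8.0, 25 mM NaCl, stepping by 2.5 °C up to 60 °C, and signals were normalised to pre-quench Cy3 and to control constructs. Results of four replicates were combined by inverse variance, and fitted temperatures were raised by 9.35 °C to match UV melts.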

The nature of series [2]: melting temperature; fluorescence melt of hairpins on a sequencing array, two-state fit, raised by 9.35 °C to match UV melts. As to conditions: sodium 0.088 M. The method in brief: as §1

For GATAGGGGAAACCTTATC ((((.((....)).)))), in series [1], the folding enthalpy is -25.5 kcal/mol. Besides, the Tm in series [2] is 33.6 °C.

Consider GATAGGGGAAACTCTATC (((((.(....).))))), for which, in series [1], the folding enthalpy was -31.2 kcal/mol. In series [2], the Tm stood at 35.7 °C.

Take GATATAGAAATATATC ((((((....)))))): the folding enthalpy in series [1] was -15 kcal/mol. Besides, the Tm in series [2] worked out at 31.8 °C.

Consider GATATCCGAAAGGAATC (((.(((....)))))), for which, in series [1], the folding enthalpy was -12.9 kcal/mol. Also, in series [2], the Tm amounted to 30.2 °C.

With GATATCGGAAACGATACC (.(((((....))))).), the folding enthalpy in series [1] was -17.3 kcal/mol. In addition, the Tm in series [2] was found to be 33.7 °C.

Turning to GATATCGGAAACGATGTC ((.((((....)))).)), the folding enthalpy in series [1] was -30.7 kcal/mol. Further, in series [2], the Tm turned out to be 46.7 °C.

In the case of GATATGCGAAAGCAATC (((.(((....)))))), the folding enthalpy in series [1] is -10.7 kcal/mol. Also, the Tm in series [2] turned out to be 30 °C.

Turning to GATATGCGAAAGCAGATC (((.(((....))).))), the folding enthalpy in series [1] is -30.3 kcal/mol. The Tm in series [2] was determined as 53.3 °C.

Consider GATATGGGAAACCATATC (((((((....))))))), for which the folding enthalpy in series [1] was -37.5 kcal/mol. In addition, the Tm in series [2] amounted to 53.3 °C.

As for GATATTACGAAAGTAATC (((..(((....)))))), the folding enthalpy in series [1] is -11.6 kcal/mol. The Tm in series [2] came to 34.7 °C.

Regarding GATATTGGAAACGATATC (((((.(....).))))), the folding enthalpy in series [1] is -33 kcal/mol. For the same sequence, the Tm in series [2] was found to be 36.2 °C.

Consider GATCAAAAGGTTGATC ((((((....)))))), for which the folding enthalpy in series [1] is -23.9 kcal/mol. Also, in series [2], the Tm was 36.1 °C.

For GATCAAAATTTTGATC ((((((....)))))), the folding enthalpy in series [1] was -40.1 kcal/mol. Moreover, the Tm in series [2] is 48.3 °C.

Regarding GATCAAACAATTGATC ((((((....)))))), the folding enthalpy in series [1] is -22.6 kcal/mol. Besides, in series [2], the Tm amounted to 37.1 °C.

As to GATCAAACCTTGATC ((((((...)))))), in series [1], the folding enthalpy was -29.1 kcal/mol. Besides, the Tm in series [2] is 40.9 °C.

As for GATCAAACGCTTGATC ((((((....)))))), the folding enthalpy in series [1] is -29.5 kcal/mol. Moreover, the Tm in series [2] turned out to be 41.5 °C.

Consider GATCAAACTTTTGATC ((((((....)))))), for which the folding enthalpy in series [1] is -27.9 kcal/mol. Also, the Tm in series [2] was 45.9 °C.

Turning to GATCAAAGAATTGATC ((((((....)))))), the folding enthalpy in series [1] is -21.8 kcal/mol. The Tm in series [2] worked out at 40 °C.

On to GATCAAAGAGTTGATC ((((((....)))))), for which, in series [1], the folding enthalpy is -21.3 kcal/mol. In addition, the Tm in series [2] was found to be 37.2 °C.

With GATCAAAGCTTTGATC ((((((....)))))), the folding enthalpy in series [1] is -57.4 kcal/mol. Further, the Tm in series [2] is 50.8 °C.

For GATCAAAGGTTTGATC ((((((....)))))), the folding enthalpy in series [1] was -32.4 kcal/mol. The Tm in series [2] was 44.8 °C.

For GATCAAATAATTGATC ((((((....)))))), the folding enthalpy in series [1] was -27.9 kcal/mol. The Tm in series [2] came out at 34.7 °C.

GATCAAATATTGATC ((((((...)))))): in series [1], the folding enthalpy is -32.8 kcal/mol. Also, the Tm in series [2] worked out at 40.2 °C.

Consider GATCAAATGGTTGATC ((((((....)))))), for which, in series [1], the folding enthalpy was -28.5 kcal/mol. For the same sequence, the Tm in series [2] amounted to 39.6 °C.

Regarding GATCAAATTATTGATC ((((((....)))))), the folding enthalpy in series [1] is -27.7 kcal/mol. Also, the Tm in series [2] worked out at 41.4 °C.

Take GATCAACAGTTGATC ((((((...)))))): the folding enthalpy in series [1] was -40.3 kcal/mol. In series [2], the Tm amounted to 41.7 °C.

With GATCAACCGCTTGATC ((((((....)))))), the folding enthalpy in series [1] is -34.4 kcal/mol. Further, in series [2], the Tm came to 44.2 °C.

On to GATCAACCGTTTGATC ((((((....)))))), for which the folding enthalpy in series [1] is -35.2 kcal/mol. The Tm in series [2] is 42.8 °C.

Consider GATCAACCTTTGATC ((((((...)))))), for which the folding enthalpy in series [1] was -32.4 kcal/mol. The Tm in series [2] turned out to be 42 °C.

For the sequence GATCAACGAAAGTTTATC (((.(((....))).))), the folding enthalpy in series [1] was -28 kcal/mol. In series [2], the Tm is 32.5 °C.

GATCAACGACTTGATC ((((((....)))))): the folding enthalpy in series [1] was -32.3 kcal/mol. Also, the Tm in series [2] was 40.7 °C.

In the case of GATCAACGCATTGATC ((((((....)))))), in series [1], the folding enthalpy was -34.6 kcal/mol. The Tm in series [2] worked out at 46.2 °C.

For the sequence GATCAACGCTTGATC ((((((...)))))), in series [1], the folding enthalpy was -31.4 kcal/mol. For the same sequence, the Tm in series [2] was found to be 42 °C.

Turning to GATCAACTACTTGATC ((((((....)))))), the folding enthalpy in series [1] is -32.5 kcal/mol. Besides, the Tm in series [2] came out at 41.8 °C.

Regarding GATCAACTATTGATC ((((((...)))))), in series [1], the folding enthalpy is -30.4 kcal/mol. Also, the Tm in series [2] amounted to 41 °C.

Consider GATCAACTCATTGATC ((((((....)))))), for which the folding enthalpy in series [1] was -33.8 kcal/mol. The Tm in series [2] was 44.6 °C.

As to GATCAAGAACTTGATC ((((((....)))))), the folding enthalpy in series [1] is -38.4 kcal/mol. Besides, the Tm in series [2] was determined as 49.2 °C.

For GATCAAGAAGTTGATC ((((((....)))))), the folding enthalpy in series [1] is -28.2 kcal/mol. In addition, in series [2], the Tm amounted to 43.9 °C.

The values are drawn from the array DNA melting data of Ke et al. (doi:10.1101/2024.01.08.574731).
